Source: ChEMBL document CHEMBL4028905, “A Unique Approach to Design Potent and Selective Cyclic Adenosine Monophosphate Response Element Binding Protein, Binding Protein (CBP) Inhibitors” (J Med Chem, 2017)
The source made the active and inactive calls. The rule behind the calls is not given here.

How the values were obtained:
[1] = biological target: T1, Bromodomain-containing protein 9 (Homo sapiens, UniProt Q9H8M2); experiment: Binding affinity to human BRD9 (R130 to V259) expressed in bacterial cells by BromoScan assay; type: cell-based
T1 sequence (Q9H8M2 whole entry): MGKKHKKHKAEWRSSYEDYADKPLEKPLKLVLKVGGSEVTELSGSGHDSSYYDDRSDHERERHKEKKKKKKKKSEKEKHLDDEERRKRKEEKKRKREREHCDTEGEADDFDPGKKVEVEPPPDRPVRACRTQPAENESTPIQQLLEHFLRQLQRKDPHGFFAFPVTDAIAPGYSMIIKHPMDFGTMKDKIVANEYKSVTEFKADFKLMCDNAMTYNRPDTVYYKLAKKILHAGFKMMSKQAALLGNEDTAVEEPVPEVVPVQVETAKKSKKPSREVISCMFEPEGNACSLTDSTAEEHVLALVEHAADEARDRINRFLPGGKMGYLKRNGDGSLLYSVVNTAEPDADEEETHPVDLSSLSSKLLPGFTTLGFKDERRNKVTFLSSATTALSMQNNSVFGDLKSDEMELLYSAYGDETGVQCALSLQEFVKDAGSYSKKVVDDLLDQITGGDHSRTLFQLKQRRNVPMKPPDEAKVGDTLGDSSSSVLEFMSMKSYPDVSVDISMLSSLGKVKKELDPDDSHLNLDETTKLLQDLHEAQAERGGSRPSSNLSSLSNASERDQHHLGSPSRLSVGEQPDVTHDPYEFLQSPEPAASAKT

[2] = Intrinsic clearance in human liver microsomes at 1 uM in presence of NADPH by LC-MS/MS analysis; type: ADME, microsome; conditions: read-out: CLH
[3] = biological target: CREB-binding protein/Histone acetyltransferase p300 (Homo sapiens, UniProt Q09472+Q92793); experiment: Inhibition of P300/CBP in human MV4-11 cells assessed as reduction in MYC expression after 4 hrs by luminescence based assay; type: cell-based
In short: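 MV-4-11 cells plated at 10,000 per well in RPMI1640 with 10% FBS and 2 mM L-glutamine. Compounds added in DMSO at a final 0.1% and incubated 4 h at 37 °C before MYC expression read-out; EC50 derived.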

[4] = biological target: Histone acetyltransferase p300 (Homo sapiens) (UniProt Q09472); experiment: Binding affinity to human P300 (A1040 to G1161) expressed in bacterial cells by BromoScan assay; type: cell-based
[5] = Total clearance in CD-1 mouse at 1 mg/kg, iv or 5 mg/kg, po by LC-MS/MS analysis; type: ADME, organism-based; conditions: in vivo
In short: (§1)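 Female CD-1 mice, 6–9 weeks, 20–35 g, n = 3 per route. Dosing was 1 mg/kg i.v. in PEG400/DMSO/water (35/10/55 v/v) or 5 mg/kg p.o. suspended in 0.5% methylcellulose/0.2% Tween 80. Serial tail-nick blood sampled to 24 h and diluted in K2EDTA water. Analysis by acetonitrile precipitation and LC–MS/MS (MRM, positive ESI); LLOQ 0.001 μM.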

[6] = biological target: Bromodomain-containing protein 4 (Homo sapiens, UniProt O60885); experiment: Inhibition of His tagged recombinant BRD4 bromodomain 1 (unknown origin) by TR-FRET assay
In short: (§2)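 Recombinant His-tagged bromodomains purified by Ni affinity, tag removed with thrombin, checked by mass spectrometry. Assay is TR-FRET competition against a biotinylated small-molecule ligand. Normalized inhibition vs concentration fit to 4-parameter Hill equation; […] for optimization.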

[7] = Intrinsic clearance in rat liver microsomes at 1 uM in presence of NADPH by LC-MS/MS analysis; type: ADME, microsome; conditions: read-out: CLH
CREB-binding protein [8] = biological target: T2, CREB-binding protein (Homo sapiens, UniProt Q92793); experiment: Inhibition of His tagged recombinant CBP (unknown origin) by TR-FRET assay; in short: as §2
Target sequence in this assay (Q92793 whole entry): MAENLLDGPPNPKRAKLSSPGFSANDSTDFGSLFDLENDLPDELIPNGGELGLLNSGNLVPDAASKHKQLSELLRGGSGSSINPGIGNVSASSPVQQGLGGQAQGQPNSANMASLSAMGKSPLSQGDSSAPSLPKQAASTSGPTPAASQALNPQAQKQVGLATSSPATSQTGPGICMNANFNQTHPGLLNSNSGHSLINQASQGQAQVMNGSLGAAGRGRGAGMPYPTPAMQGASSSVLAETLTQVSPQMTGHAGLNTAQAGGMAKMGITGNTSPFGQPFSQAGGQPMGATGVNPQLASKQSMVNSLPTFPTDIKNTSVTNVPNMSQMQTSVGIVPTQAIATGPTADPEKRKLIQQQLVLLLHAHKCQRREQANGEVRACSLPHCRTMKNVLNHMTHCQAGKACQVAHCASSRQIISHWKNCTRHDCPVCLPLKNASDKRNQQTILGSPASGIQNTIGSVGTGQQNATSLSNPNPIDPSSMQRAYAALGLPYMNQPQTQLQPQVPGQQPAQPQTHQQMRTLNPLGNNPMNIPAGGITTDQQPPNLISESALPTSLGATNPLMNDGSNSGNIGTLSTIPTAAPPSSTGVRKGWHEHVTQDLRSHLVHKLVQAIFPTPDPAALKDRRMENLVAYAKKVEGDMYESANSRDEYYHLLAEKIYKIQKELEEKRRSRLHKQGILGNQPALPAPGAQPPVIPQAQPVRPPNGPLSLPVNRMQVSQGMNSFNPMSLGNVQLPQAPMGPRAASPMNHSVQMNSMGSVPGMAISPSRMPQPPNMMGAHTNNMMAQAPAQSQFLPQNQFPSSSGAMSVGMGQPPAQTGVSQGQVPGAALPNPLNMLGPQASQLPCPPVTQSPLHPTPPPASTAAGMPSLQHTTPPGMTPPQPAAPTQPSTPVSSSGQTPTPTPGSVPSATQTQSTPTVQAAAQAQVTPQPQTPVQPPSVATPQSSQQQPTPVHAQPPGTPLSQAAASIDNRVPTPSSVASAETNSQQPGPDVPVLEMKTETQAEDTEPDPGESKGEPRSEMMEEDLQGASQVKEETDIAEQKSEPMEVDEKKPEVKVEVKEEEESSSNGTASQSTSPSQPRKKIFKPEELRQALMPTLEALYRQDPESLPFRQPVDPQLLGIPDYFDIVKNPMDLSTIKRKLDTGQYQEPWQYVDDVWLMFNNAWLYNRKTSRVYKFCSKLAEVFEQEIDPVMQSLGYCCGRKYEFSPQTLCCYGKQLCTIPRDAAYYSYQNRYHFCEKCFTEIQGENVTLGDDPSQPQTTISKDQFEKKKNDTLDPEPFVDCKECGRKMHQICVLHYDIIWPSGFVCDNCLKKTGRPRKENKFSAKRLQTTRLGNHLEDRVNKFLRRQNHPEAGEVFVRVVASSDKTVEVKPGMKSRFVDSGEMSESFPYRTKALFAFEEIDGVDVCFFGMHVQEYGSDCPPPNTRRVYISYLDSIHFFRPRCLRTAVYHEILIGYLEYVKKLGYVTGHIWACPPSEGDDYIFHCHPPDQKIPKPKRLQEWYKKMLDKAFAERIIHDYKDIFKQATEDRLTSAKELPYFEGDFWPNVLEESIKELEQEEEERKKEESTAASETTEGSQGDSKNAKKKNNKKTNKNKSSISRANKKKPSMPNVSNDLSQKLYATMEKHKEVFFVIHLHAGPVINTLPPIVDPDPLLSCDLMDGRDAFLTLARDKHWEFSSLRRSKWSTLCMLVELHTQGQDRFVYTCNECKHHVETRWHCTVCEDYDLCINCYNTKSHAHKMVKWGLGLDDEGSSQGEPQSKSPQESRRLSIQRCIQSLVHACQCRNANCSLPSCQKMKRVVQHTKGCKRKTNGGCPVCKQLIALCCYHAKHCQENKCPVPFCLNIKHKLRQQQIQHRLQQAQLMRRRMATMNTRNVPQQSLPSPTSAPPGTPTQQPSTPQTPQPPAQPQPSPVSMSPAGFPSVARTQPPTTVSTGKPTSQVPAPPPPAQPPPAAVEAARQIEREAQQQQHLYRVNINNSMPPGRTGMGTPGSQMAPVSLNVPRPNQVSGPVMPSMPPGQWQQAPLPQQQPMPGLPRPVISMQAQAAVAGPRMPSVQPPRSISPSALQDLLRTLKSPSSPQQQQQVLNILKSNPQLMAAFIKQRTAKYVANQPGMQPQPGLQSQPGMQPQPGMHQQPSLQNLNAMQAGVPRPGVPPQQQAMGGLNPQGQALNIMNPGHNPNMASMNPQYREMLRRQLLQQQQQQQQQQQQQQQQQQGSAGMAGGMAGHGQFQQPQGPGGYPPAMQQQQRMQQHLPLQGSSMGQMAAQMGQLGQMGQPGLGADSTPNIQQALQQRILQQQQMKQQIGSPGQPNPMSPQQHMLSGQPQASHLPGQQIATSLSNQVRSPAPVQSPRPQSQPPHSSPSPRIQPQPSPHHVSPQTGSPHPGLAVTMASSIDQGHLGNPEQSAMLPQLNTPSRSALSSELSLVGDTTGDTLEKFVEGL

Homo sapiens = species on record: Homo sapiens; experiment: Selectivity ratio of IC50 for His tagged recombinant BRD4 bromodomain 1 (unknown origin) to IC50 for His tagged recombinant CBP (unknown origin)
[9] = Oral bioavailability in CD-1 mouse at 5 mg/kg by LC-MS/MS analysis; type: ADME, organism-based; conditions: in vivo; in short: as §1
CREB-binding protein [10] = biological target: T2, CREB-binding protein; experiment: Binding affinity to human CBP (R1081 to G1197) expressed in bacterial cells by BromoScan assay; type: cell-based
[11] = Volume of distribution at steady state in CD-1 mouse at 1 mg/kg, iv or 5 mg/kg, po by LC-MS/MS analysis; type: ADME, organism-based; conditions: in vivo, read-out: Vdss; in short: as §1
[12] = biological target: T3, Bromodomain-containing protein 7 (Homo sapiens, UniProt Q9NPI1); experiment: Binding affinity to human BRD7 (L125 to R254) expressed in mammalian cells by BromoScan assay; type: cell-based
T3 sequence (Q9NPI1 whole entry): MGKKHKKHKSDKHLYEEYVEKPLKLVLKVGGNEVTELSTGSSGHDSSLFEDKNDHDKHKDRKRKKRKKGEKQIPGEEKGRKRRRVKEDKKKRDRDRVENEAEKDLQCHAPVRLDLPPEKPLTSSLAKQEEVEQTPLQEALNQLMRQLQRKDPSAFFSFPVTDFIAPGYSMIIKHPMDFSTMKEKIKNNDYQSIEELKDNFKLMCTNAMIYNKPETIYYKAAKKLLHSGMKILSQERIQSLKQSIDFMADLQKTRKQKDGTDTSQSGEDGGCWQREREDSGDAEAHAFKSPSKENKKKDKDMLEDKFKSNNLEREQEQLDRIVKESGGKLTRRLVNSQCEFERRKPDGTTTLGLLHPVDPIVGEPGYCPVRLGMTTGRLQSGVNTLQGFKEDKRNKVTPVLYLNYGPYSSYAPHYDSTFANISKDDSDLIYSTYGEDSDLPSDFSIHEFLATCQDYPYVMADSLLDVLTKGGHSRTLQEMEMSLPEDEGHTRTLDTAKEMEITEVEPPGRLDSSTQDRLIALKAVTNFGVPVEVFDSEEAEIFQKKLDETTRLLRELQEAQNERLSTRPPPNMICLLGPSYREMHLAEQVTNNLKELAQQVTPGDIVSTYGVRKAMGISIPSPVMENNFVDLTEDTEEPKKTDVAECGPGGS

[13] = Intrinsic clearance in mouse liver microsomes at 1 uM in presence of NADPH by LC-MS/MS analysis; type: ADME, microsome; conditions: read-out: CLH
[14] = Half life in CD-1 mouse at 1 mg/kg, iv by LC-MS/MS analysis; type: ADME, organism-based; conditions: in vivo; in short: as §1
[15] = biological target: T4, Transcription intermediary factor 1-alpha (Homo sapiens, UniProt O15164); experiment: Binding affinity to human TRIM24 (G862 to E980) expressed in bacterial cells by BromoScan assay; type: cell-based
T4 sequence (O15164 whole entry): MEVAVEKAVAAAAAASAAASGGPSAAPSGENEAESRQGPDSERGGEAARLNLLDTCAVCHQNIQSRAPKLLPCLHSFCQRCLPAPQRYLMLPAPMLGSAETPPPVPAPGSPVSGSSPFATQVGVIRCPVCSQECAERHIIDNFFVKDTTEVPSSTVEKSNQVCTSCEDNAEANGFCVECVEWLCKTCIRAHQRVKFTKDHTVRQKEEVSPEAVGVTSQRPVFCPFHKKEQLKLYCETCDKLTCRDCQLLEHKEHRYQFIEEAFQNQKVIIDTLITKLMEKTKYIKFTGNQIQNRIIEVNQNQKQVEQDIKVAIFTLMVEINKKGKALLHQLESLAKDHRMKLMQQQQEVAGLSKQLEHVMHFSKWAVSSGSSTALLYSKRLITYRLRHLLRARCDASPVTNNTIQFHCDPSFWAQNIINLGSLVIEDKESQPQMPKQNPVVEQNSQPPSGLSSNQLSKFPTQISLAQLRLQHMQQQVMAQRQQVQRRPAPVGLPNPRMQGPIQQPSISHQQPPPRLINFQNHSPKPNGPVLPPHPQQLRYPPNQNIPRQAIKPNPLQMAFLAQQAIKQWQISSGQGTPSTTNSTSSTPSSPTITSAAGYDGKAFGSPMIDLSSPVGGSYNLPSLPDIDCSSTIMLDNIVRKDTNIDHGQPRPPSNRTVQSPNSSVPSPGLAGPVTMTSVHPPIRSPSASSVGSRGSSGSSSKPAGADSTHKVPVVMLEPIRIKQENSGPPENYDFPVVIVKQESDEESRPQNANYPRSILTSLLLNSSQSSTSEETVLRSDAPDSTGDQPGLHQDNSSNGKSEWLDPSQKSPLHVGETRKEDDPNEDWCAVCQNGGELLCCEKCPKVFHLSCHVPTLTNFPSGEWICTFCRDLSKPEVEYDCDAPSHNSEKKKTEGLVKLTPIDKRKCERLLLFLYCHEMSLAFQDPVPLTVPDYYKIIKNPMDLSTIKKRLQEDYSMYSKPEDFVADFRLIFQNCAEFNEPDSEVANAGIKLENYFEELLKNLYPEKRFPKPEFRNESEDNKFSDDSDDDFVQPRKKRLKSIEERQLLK

[16] = biological target: Bromodomain-containing protein 3 (Homo sapiens, UniProt Q15059); experiment: Binding affinity to human BRD3 bromodomain 2 (G306 to P416) expressed in bacterial cells by BromoScan assay; type: cell-based

Histone acetyltransferase p300 (Homo sapiens), sequence (Q09472 whole entry): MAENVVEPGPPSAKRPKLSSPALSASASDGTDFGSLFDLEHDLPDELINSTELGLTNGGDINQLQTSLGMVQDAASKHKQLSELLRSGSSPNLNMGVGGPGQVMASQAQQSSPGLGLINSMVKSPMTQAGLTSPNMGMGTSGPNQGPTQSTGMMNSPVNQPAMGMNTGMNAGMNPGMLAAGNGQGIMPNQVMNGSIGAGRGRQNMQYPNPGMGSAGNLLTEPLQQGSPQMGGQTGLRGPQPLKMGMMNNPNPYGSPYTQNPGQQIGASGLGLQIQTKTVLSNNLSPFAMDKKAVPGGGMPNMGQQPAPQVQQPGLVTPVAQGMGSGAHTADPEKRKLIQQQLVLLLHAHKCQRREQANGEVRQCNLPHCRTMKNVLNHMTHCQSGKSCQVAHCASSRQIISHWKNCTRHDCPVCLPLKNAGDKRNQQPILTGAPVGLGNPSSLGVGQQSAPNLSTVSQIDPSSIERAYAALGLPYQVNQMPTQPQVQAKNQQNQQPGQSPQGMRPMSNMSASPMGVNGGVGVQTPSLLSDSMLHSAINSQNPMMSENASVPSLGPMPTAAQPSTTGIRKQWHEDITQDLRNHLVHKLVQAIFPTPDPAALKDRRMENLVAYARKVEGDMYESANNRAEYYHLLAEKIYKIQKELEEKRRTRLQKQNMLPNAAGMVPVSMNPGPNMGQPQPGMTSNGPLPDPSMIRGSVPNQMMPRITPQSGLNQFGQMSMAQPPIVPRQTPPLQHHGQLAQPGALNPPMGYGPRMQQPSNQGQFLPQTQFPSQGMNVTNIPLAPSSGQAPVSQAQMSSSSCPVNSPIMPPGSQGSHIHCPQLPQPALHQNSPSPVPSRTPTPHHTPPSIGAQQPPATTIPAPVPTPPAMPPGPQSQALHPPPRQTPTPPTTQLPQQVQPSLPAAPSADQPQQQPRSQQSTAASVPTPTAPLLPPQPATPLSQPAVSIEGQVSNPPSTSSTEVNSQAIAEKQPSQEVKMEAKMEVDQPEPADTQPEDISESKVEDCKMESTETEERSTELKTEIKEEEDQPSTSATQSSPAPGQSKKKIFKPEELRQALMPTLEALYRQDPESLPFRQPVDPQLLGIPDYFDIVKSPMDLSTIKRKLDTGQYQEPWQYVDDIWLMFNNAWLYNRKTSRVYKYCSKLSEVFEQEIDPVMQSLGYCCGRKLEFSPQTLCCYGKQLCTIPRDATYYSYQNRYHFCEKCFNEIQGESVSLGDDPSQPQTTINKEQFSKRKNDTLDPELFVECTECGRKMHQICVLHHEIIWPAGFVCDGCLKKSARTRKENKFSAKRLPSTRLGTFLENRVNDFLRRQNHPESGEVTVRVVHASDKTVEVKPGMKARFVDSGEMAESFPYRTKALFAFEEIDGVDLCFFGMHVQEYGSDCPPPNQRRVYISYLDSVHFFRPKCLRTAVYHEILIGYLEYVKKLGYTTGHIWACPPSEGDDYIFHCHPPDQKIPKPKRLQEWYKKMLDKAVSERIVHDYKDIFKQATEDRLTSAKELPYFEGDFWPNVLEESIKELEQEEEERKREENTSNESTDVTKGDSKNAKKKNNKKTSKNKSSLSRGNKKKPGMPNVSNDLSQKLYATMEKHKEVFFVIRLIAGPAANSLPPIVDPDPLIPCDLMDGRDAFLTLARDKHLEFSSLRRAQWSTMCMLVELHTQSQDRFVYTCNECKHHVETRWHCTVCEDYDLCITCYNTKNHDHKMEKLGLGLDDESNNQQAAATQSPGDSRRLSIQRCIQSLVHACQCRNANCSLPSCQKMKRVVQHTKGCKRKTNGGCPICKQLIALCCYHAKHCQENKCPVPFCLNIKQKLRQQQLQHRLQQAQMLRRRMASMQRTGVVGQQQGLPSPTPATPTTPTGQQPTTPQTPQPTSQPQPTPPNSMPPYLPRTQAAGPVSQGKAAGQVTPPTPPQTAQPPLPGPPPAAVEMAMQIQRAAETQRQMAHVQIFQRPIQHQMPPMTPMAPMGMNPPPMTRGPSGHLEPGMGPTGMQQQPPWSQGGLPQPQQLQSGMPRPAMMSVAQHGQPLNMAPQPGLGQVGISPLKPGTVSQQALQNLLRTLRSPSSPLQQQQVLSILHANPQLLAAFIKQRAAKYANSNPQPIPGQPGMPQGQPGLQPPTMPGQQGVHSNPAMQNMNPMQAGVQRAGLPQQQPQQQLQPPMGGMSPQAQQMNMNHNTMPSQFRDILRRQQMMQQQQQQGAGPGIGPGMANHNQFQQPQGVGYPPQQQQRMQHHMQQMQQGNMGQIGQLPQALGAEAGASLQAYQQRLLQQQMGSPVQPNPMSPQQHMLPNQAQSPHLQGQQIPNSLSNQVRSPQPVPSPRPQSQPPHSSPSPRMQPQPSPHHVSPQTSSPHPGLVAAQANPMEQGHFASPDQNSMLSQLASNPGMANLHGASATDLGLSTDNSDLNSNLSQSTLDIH

Kd [1]: > 10000 nM | CLint scaled at 1 µM [2]: 13 mL/min/kg | EC50 [3]: 53 nM | Activity [4]: Active | clearance [5]: 18.2 mL/min/kg | IC50 [6]: 2300 nM | CLint scaled at 1 µM [7]: 25 mL/min/kg | IC50 (CREB-binding protein [8]): 2.2 nM | Ratio IC50 (Homo sapiens): 1050 | bioavailability [9]: 52% | Activity (CREB-binding protein [10]): Active | Vd [11]: 1.9 L/kg | Kd [12]: > 10000 nM | CLint scaled at 1 µM [13]: 50 mL/min/kg | half-life [14]: 1.3 h | Kd [15]: > 10000 nM | Kd [16]: > 10000 nM
Compound: CNC(=O)c1c[nH]c2c(C(C)C)nc(N3CCCc4cc(-c5cnn(C)c5)c(C(F)F)cc43)cc12
